Laboratory results published in ChEMBL document CHEMBL1135495, “New p-methylsulfonamido phenylethylamine analogues as class III antiarrhythmic agents: design, synthesis, biological assay, and 3D-QSAR analysis” (2002).

What was measured:
Cavia porcellus [1] = species: Cavia porcellus; assay: (§1) Percent change for delaying effective refractory period (ERP) in guinea pig at 10e-5 M concentration; assay type: functional
Method in brief: (§2)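 Isolated atria, left atria preloaded 10 mN and paced at 1 s⁻¹ with square-wave pulses at twice-threshold voltage. ERP was measured by paired electrical stimulation after a 1 h Tyrode's equilibration with washouts every 15 min. Drug was added cumulatively at 15 min intervals, with final concentrations rising geometrically. ERP was read 10 min after each addition.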

Cavia porcellus [2] = species: Cavia porcellus; assay: Percent change of force of constriction measured in guinea pig at 10e-5 M concentration; assay type: functional
Method in brief: (§3)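 Left atria under 10 mN preload, driven at 1 s⁻¹ by square-wave pulses at twice-threshold voltage. Isometric contractions were recorded via a strain gauge after a 1 h Tyrode's equilibration. Cumulative drug additions were made every 15 min, with final concentrations rising geometrically. The inotropic effect was determined 10 min after each addition.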

Cavia porcellus [3] = species: Cavia porcellus; assay: Percent change in heart rate measured in guinea pig at 10e-5 M concentration; assay type: functional
Method in brief: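 Spontaneously beating right atria, with contractions recorded in parallel to give beating rate. Tissue equilibrated 1 h in Tyrode's, washed every 15 min. Drug was added to the bath cumulatively at 15 min intervals in geometrically increasing final concentrations. The chronotropic effect was read 10 min after each addition.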

Cavia porcellus [4] = species: Cavia porcellus; assay: Effective concentration for delaying effective refractory period (ERP) 10 ms in guinea pig; assay type: functional; method in brief: as §2
Cavia porcellus [5] = species: Cavia porcellus; assay: Effective concentration for delaying effective refractory period (ERP) 10 ms in guinea pig; N means No effect at 10E-5 M; assay type: functional; method in brief: as §2
Cavia porcellus [6] = species: Cavia porcellus; assay: Percent change for delaying effective refractory period (ERP) in guinea pig at 10e-5 M concentration; N means No effect.; assay type: functional; method in brief: as §2
Cavia porcellus [7] = species: Cavia porcellus; assay: as §1; assay type: functional, organism-based; method in brief: as §2
Cavia porcellus [8] = species: Cavia porcellus; assay: Percent change of force of constriction measured in guinea pig at 10e-5 M concentration; N means No effect.; assay type: functional; method in brief: as §3
Cavia porcellus [9] = species: Cavia porcellus; assay: No effect was observed for ERP at 10x (10e-5) M concentration; N means No effect at 10E-5 M; assay type: functional; method in brief: as §2
Cavia porcellus [10] = species: Cavia porcellus; assay: Percent change of force of constriction measured in guinea pig at 10e-5 M concentration; Nf means No effect.; assay type: functional; method in brief: as §3

Structure (SMILES)	Delta ERP (Cavia porcellus [1]) [%]	Delta FC (Cavia porcellus [2]) [%]	Delta HR (Cavia porcellus [3]) [%]	C (Cavia porcellus [4]) [µM]	N (Cavia porcellus [5])	N (Cavia porcellus [6])	N (Cavia porcellus [7])	N (Cavia porcellus [8])	N (Cavia porcellus [9])	N (Cavia porcellus [10])
Cc1ccc(CN(C)CCc2ccc(N(S(C)(=O)=O)S(C)(=O)=O)cc2)cc1	12.6	-11.8	-15.4	0.953						
CS(=O)(=O)N(c1ccc(CCN(Cc2ccccc2)Cc2ccc3c(c2)OCO3)cc1)S(C)(=O)=O	9.46	-20	-18.3	0.38						
CN(CCOc1cccc2ccccc12)CCc1ccc(NS(C)(=O)=O)cc1	20.2	20.3	-28.5	0.293						
COc1ccc(CN(CCc2ccc(NS(C)(=O)=O)cc2)C(C)=O)cc1		14.3	-18.2		No effect	No effect				
CN(CCc1ccc(NS(C)(=O)=O)cc1)Cc1ccc2c(c1)OCO2	6.16	17.2	-15.3	0.89						
CN(CCOc1ccc(NS(C)(=O)=O)cc1)CCc1ccc(NS(C)(=O)=O)cc1 [DOFETILIDE]	24	17.1	-30	0.011						
CS(=O)(=O)Nc1ccc(CCN(Cc2ccccc2)Cc2ccc(Cl)cc2)cc1	14.5	25	16	1.05						
CS(=O)(=O)Nc1ccc(CCNCCOc2ccc(NS(C)(=O)=O)cc2)cc1 [N-DESMETHYLDOFETILIDE]	9.39	33.7	-23.8	0.023						
CS(=O)(=O)Nc1ccc(CCN(CCOc2ccc(NS(C)(=O)=O)cc2)S(C)(=O)=O)cc1		16.7	-18.8		No effect at 10E-5 M		No effect at 10E-5 M			
CS(=O)(=O)Nc1ccc(CCN(CCOc2ccc(NS(C)(=O)=O)cc2)C(=O)c2ccccc2)cc1	19	25	-28.4	0.039						
CN(CCOc1cccc2ccccc12)CCc1ccc(N(S(C)(=O)=O)S(C)(=O)=O)cc1	12		-20.7	0.203				No effect		
CS(=O)(=O)Nc1ccc(CCN(CCOc2ccc(NS(C)(=O)=O)cc2)Cc2ccccc2)cc1	17.5	24.8	-32	0.016						
CS(=O)(=O)N(c1ccc(CCN(CCOc2cccc3ccccc23)Cc2ccccc2)cc1)S(C)(=O)=O		25	-17.9			No effect			No effect	
Cc1ccc(CN(CCc2ccc(N(S(C)(=O)=O)S(C)(=O)=O)cc2)Cc2ccccc2)cc1	5.71	25	16	0.62						
CS(=O)(=O)Nc1ccc(CCN(CCOc2ccc(NS(C)(=O)=O)cc2)Cc2ccc(Cl)cc2)cc1	9.29	20	-40.6	0.037						
CC(=O)N(CCOc1cccc2ccccc12)CCc1ccc(NS(C)(=O)=O)cc1	58.4	-37.9	-46.2	0.05						
COc1ccc(CN(CCc2ccc(NS(C)(=O)=O)cc2)C(=O)c2ccccc2)cc1	6.33	33.3	-3.7	6.18						
COc1ccccc1CN(C)CCc1ccc(NS(C)(=O)=O)cc1	15.6	38.3	-26.7	0.155						

Structure (SMILES)	Delta ERP (Cavia porcellus [1]) [%]	Delta FC (Cavia porcellus [2]) [%]	Delta HR (Cavia porcellus [3]) [%]	C (Cavia porcellus [4]) [µM]	N (Cavia porcellus [5])	N (Cavia porcellus [6])	N (Cavia porcellus [7])	N (Cavia porcellus [8])	N (Cavia porcellus [9])	N (Cavia porcellus [10])
C=CCN(CCOc1cccc2ccccc12)CCc1ccc(N(S(C)(=O)=O)S(C)(=O)=O)cc1		16.7	-8.33		No effect	No effect				
COc1ccc(CN(C)CCc2ccc(N(S(C)(=O)=O)S(C)(=O)=O)cc2)cc1	8.7	25	-19.2	1.17						
CS(=O)(=O)Nc1ccc(CCN(CCOc2cccc3ccccc23)Cc2ccccc2)cc1		25	-31.8		No effect	No effect				
CS(=O)(=O)Nc1ccc(CCN(CCOc2cccc3ccccc23)C(=O)c2ccccc2)cc1	5.33	33.3	-20	8.67						
C=CCN(CCOc1cccc2ccccc12)CCc1ccc(NS(C)(=O)=O)cc1	9.77	16.7	-15.2	0.315						
CN(CCc1ccc(NS(C)(=O)=O)cc1)Cc1ccccc1	12.2	16.7	-20	0.372						
CN(CCc1ccc(NS(C)(=O)=O)cc1)Cc1ccc(Cl)cc1	7.06	8.33	-14.5	2.24						
CS(=O)(=O)Nc1ccc(CCN(Cc2ccccc2)Cc2ccccc2)cc1	16.1		-25	0.27				No effect		
COc1ccccc1CN(CCc1ccc(NS(C)(=O)=O)cc1)Cc1ccccc1	10.9	-14.3	-28.2	0.141						
COc1ccc(CN(CCc2ccc(N(S(C)(=O)=O)S(C)(=O)=O)cc2)Cc2ccccc2)cc1	9.09	-20	-27.3	0.79						
CS(=O)(=O)N(c1ccc(CCN(Cc2ccccc2)Cc2ccccc2)cc1)S(C)(=O)=O	9.56		-16	0.653				No effect		
CS(=O)(=O)Nc1ccc(CCN(CCOc2ccc(NS(C)(=O)=O)cc2)CCOc2ccc(NS(C)(=O)=O)cc2)cc1	13.5	20	-26.7	0.383						
COc1ccc(CN(CCOc2ccc(NS(C)(=O)=O)cc2)CCc2ccc(NS(C)(=O)=O)cc2)cc1	12.1	14.3	-25.8	0.21						
CN(CCc1ccc(NS(C)(=O)=O)cc1)C1CCCCC1	6.45	8.33	-8	4.79						
CC(=O)N(CCOc1ccc(NS(C)(=O)=O)cc1)CCc1ccc(NS(C)(=O)=O)cc1	16.9	17.5	-20.6	0.021						
COc1ccc(CN(CCc2ccc(NS(C)(=O)=O)cc2)Cc2ccc(Cl)cc2)cc1	19.3	15	-9.09	0.068						
CN(CCc1ccc(N(S(C)(=O)=O)S(C)(=O)=O)cc1)C1CCCCC1	6.24		-8.36	4.39						No effect
C=CCN(CCOc1ccc(NS(C)(=O)=O)cc1)CCc1ccc(NS(C)(=O)=O)cc1	12.4		-5.26	0.267				No effect		
